Data from ChEMBL document CHEMBL1133721, “Antitumor polycyclic acridines. 7. Synthesis and biological properties of DNA affinic tetra- and pentacyclic acridines” (J Med Chem, 2000).

Key:
Type in all cases: functional, cell-based
Details in all cases: Homo sapiens
NCI-H460 [1] = experiment: (§1) Inhibitory activity against NCI-H460 cell line using MTT assay(Wild type p53)
Outline: (§2)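 Cells were grown in RPMI 1640 with 2 mM L-glutamine, penicillin/streptomycin and 10% heat-inactivated FCS. Drugs were taken from 10 mM DMSO stocks. Viability was read by MTT at 0.4 mg/mL final for 4 h at 37 °C, with formazan dissolved in DMSO plus glycine buffer and read at 550 nm. IC50 is the concentration halving absorbance versus untreated controls, taken from dose-response curves.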

MDA-MB-468 = experiment: Inhibitory activity against MDA-468 cell line using MTT assay (ER-, amplified EGFR, mutant p53); outline: as §2
ZR-75-1 = experiment: Inhibitory activity against ZR-75-1 cell line using MTT assay (ER+,pgr+,mutant p53); outline: as §2
NCI-H226 [2] = experiment: Inhibitory activity against NCI-H226 cell line using MTT assay(mutant p53); outline: as §2
NCI-H460 [3] = experiment: Inhibitory activity against H460pv8 cell line using MTT assay
Outline: (§3)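 This is a 7-day MTT assay in RPMI 1640 with 2 mM L-glutamine, antibiotics and 10% heat-inactivated FCS. The H460pv8/eto variant was kept in 1 µM etoposide. MTT was used at 0.4 mg/mL final for 4 h at 37 °C, and formazan was dissolved in DMSO/glycine buffer and read at 550 nm. IC50 is the 50% absorbance reduction versus untreated controls, from dose-response curves.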

NCI-H647 = experiment: Inhibitory activity against NCI-H647 cell line using MTT assay(mutant p53); outline: as §2
MCF7 [4] = experiment: Inhibitory activity against MCF-7 wt cell line using MTT assay (ER+,pgR+,wildtype p53); outline: as §2
SK-BR-3 = experiment: Inhibitory activity against SKBR-3 cell line using MTT assay (ER-amplified erB2,mutant p53); outline: as §2
MDA-MB-231 = experiment: Inhibitory activity against MDA-231 cell line using MTT assay (ER-,EGFR+,mutant p53); outline: as §2
NCI-H460 [5] = experiment: Inhibitory activity against NCI-H460 cell line using MTT assay; outline: as §3
NCI-H358 [6] = experiment: (§4) Inhibitory activity against NCI-H358 cell line using MTT assay(mutant p53); outline: as §2
T47D = experiment: Inhibitory activity against T47D cell line using MTT assay (ER+,mutant p53); outline: as §2
A549 = experiment: Inhibitory activity against A549 cell line using MTT assay(Wild type p53); outline: as §2
NCI-H322M = experiment: (§5) Inhibitory activity against NCI-H322 cell line using MTT assay(mutant p53); outline: as §2
F460pv8/eto = experiment: Inhibitory activity against […] using MTT assay; outline: as §3
MCF7 [7] = experiment: Inhibitory activity against MCF7wt cell line using MTT assay; outline: as §2
NCI/ADR-RES = experiment: Inhibitory activity against MCF-7/adr cell line using MTT assay; outline: as §2
NCI-H460 [8] = experiment: as §5
Outline: (§6)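 Human NSCLC lines grown in RPMI 1640 with 2 mM L-glutamine, penicillin/streptomycin and 10% heat-inactivated FCS. Drugs were taken from 10 mM DMSO stocks. Cells were exposed for 7 days, then given MTT at 0.4 mg/mL final for 4 h at 37 °C. Formazan was dissolved in DMSO/glycine buffer and read at 550 nm. IC50 is the 50% absorbance drop versus untreated controls, read from dose-response curves.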

NCI-H358 [9] = experiment: as §1; outline: as §6
NCI-H226 [10] = experiment: as §4; outline: as §6

| SMILES | IC50 (NCI-H460 [1]) [nM] | IC50 (MDA-MB-468) [nM] | IC50 (ZR-75-1) [nM] | IC50 (NCI-H226 [2]) [nM] | IC50 (NCI-H460 [3]) [nM] | IC50 (NCI-H647) [nM] | IC50 (MCF7 [4]) [nM] | IC50 (SK-BR-3) [nM] | IC50 (MDA-MB-231) [nM] | IC50 (NCI-H460 [5]) [nM] | IC50 (NCI-H358 [6]) [nM] | IC50 (T47D) [nM] | IC50 (A549) [nM] | IC50 (NCI-H322M) [nM] | IC50 (F460pv8/eto) [nM] | IC50 (MCF7 [7]) [nM] | IC50 (NCI/ADR-RES) [nM] | IC50 (NCI-H460 [8]) [nM] | IC50 (NCI-H358 [9]) [nM] | IC50 (NCI-H226 [10]) [nM] |
| --- | --- | --- | --- | --- | --- | --- | --- | --- | --- | --- | --- | --- | --- | --- | --- | --- | --- | --- | --- | --- |
| N#CCCCc1cc2cccc3c2c(n1)-c1ccccc1N3 | 1170 | 1870 | 2700 | 1210 | 1120 | 1680 | 3790 | 3450 | 2050 | 1170 | 2010 | 3590 | 1330 | 1530 | – | – | – | – | – | – |
| Cc1ccc2c(c1)-c1cccc3nc4ccccc4c(c13)N2 | 710 | 170 | 390 | 1220 | 490 | 800 | 180 | 450 | 550 | 710 | 600 | 2130 | 810 | 840 | 490 | 180 | 1210 | – | – | – |
| c1ccc2c(c1)Nc1cccc3ccnc-2c13 | 2060 | 1370 | 1550 | 2340 | 1100 | 2200 | 830 | 580 | 1730 | 2060 | 1420 | 2100 | 2140 | 1860 | 1070 | – | – | – | – | – |
| c1ccc2c(c1)Nc1c3ccccc3nc3cccc-2c13 | 520 | 90 | 850 | 750 | 320 | 540 | 270 | 150 | 540 | 520 | 460 | 690 | 490 | 490 | 340 | 270 | 630 | – | – | – |
| Nc1ccc2c(c1)Nc1c3ccccc3nc3cccc-2c13 | 70 | 40 | 30 | 170 | 50 | 80 | 50 | 20 | 230 | 70 | 400 | 270 | 80 | 140 | 120 | 50 | 355 | – | – | – |
| O=[N+]([O-])c1ccc2c(c1)Nc1c3ccccc3nc3cccc-2c13 | – | 40 | 30 | > 10000 | – | 950 | 550 | 120 | > 10000 | – | – | > 10000 | > 10000 | – | – | – | – | > 10000 | > 10000 | 9500 |
| Clc1ccc2c(c1)-c1cccc3nc4ccccc4c(c13)N2 | 3900 | 310 | 5590 | > 10000 | 3770 | 5300 | 1670 | 1030 | 5450 | 3900 | 6030 | 5550 | 7100 | > 10000 | 6470 | 1670 | 6310 | – | – | – |
| N#CCCCc1cnc2c3c(cccc13)Nc1ccccc1-2 | 2560 | 320 | 720 | 2720 | 2060 | 2920 | 270 | 420 | 960 | 2560 | 2380 | 1310 | 2570 | 2270 | 1090 | 270 | 610 | – | – | – |
| c1ccc2c(c1)Nc1cccc3cc4[n+](c-2c13)CCC4 | 180 | 180 | 170 | 220 | 130 | 120 | 150 | 120 | 190 | 180 | 110 | 160 | 160 | 170 | 100 | 150 | 165 | – | – | – |
| COc1cc(NS(C)(=O)=O)ccc1Nc1c2ccccc2nc2ccccc12 [AMSACRINE] | 60 | 490 | 180 | 1010 | 200 | 70 | 75 | 60 | 140 | 60 | 150 | 220 | 30 | 210 | 40 | 75 | 1160 | – | – | – |
| COc1cccc2c1C(=O)c1c(O)c3c(c(O)c1C2=O)C[C@@](O)(C(=O)CO)C[C@@H]3O[C@H]1C[C@H](N)[C@H](O)[C@H](C)O1 [DOXORUBICIN] | 10 | 5 | 9 | 8 | 4 | < 1 | 1 | 20 | 6 | 10 | 130 | 7 | 4 | 30 | 20 | – | – | – | – | – |
| COc1cc([C@@H]2c3cc4c(cc3[C@@H](O[C@@H]3O[C@@H]5CO[C@@H](C)O[C@H]5[C@H](O)[C@H]3O)[C@H]3COC(=O)[C@H]23)OCO4)cc(OC)c1O [ETOPOSIDE] | 100 | 600 | 240 | 240 | 390 | 80 | 85 | 300 | 150 | 100 | 1500 | 160 | 160 | 1590 | 740 | – | – | – | – | – |
